Results taken from ChEMBL document CHEMBL1144254, “Synthesis and SAR of novel 4,5-diarylimidazolines as potent P2X7 receptor antagonists” (Bioorg Med Chem Lett, 2005).
Blank lines part the entries; values can stand above or below the compound they belong to.

Test system: U373 MG
Assay: Inhibitory concentration against YOPRO-1 dye uptake in U373MG cells stably expressing human P2X purinoceptor 7 using fluorescence assay
Assay type: functional, cell-based, U-373MG ATCC
Procedure, shortened: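 U373 cells stably expressing human P2X7 were grown overnight on collagen-coated plates at 35,000 cells/well. They were then preincubated 20 min at 37°C with increasing compound concentrations, in duplicate, in Mg²⁺/Ca²⁺-free HBSS. YO-PRO-1 iodide and then Bz-ATP were added, followed by 1.5 h at 37°C. Fluorescence was read at 485/530 nm against a no-compound control, and IC50 came from a nonlinear sigmoidal fit; means of duplicates, one or two experiments.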

IC50: 80 nM
SMILES: c1ccc(CCC2=N[C@H](c3ccccc3)[C@H](c3ccccc3)N2)cc1

IC50: > 1000 nM
SMILES: Clc1ccc(CCC2=N[C@H](c3ccccc3)[C@H](c3ccccc3)N2)cc1

IC50: 120 nM
SMILES: Clc1cccc(CCC2=N[C@H](c3ccccc3)[C@H](c3ccccc3)N2)c1

IC50: 830 nM
SMILES: COc1ccccc1CCC1=N[C@H](c2ccccc2)[C@H](c2ccccc2)N1

IC50: 2190 nM
SMILES: Cc1ccc(CCC2=N[C@H](c3ccccc3)[C@H](c3ccccc3)N2)cc1

IC50: 610 nM
SMILES: c1ccc(CCCCC2=N[C@H](c3ccccc3)[C@H](c3ccccc3)N2)cc1

IC50: 70 nM
SMILES: Clc1ccccc1CCC1=N[C@H](c2ccccc2)[C@H](c2ccccc2)N1

IC50: 160 nM
SMILES: Fc1ccccc1CCC1=N[C@H](c2ccccc2)[C@H](c2ccccc2)N1

IC50: 320 nM
SMILES: Cc1ccccc1CC1=N[C@H](c2ccccc2)[C@H](c2ccccc2)N1

IC50: 30 nM
SMILES: Clc1cccc(CC2=N[C@H](c3ccccc3)[C@H](c3ccccc3)N2)c1

IC50: 160 nM
SMILES: Clc1ccccc1CC1=N[C@H](c2ccccc2)[C@H](c2ccccc2)N1

IC50: 540 nM
SMILES: c1ccc(CCCC2=N[C@H](c3ccccc3)[C@H](c3ccccc3)N2)cc1

IC50: 220 nM
SMILES: Fc1ccc(CCC2=N[C@H](c3ccccc3)[C@H](c3ccccc3)N2)cc1

IC50: 580 nM
SMILES: Fc1ccccc1CC1=N[C@H](c2ccccc2)[C@H](c2ccccc2)N1

IC50: 1400 nM
SMILES: Clc1ccc(CCC2=N[C@H](c3ccccc3)[C@H](c3ccccc3)N2)cc1Cl

IC50: 40 nM
SMILES: Fc1cccc(CCC2=N[C@H](c3ccccc3)[C@H](c3ccccc3)N2)c1

IC50: 70 nM
SMILES: Cc1ccccc1CCC1=N[C@H](c2ccccc2)[C@H](c2ccccc2)N1

Continued, compound first:

SMILES: c1ccc([C@H]2C[C@@H]2C2=N[C@H](c3ccccc3)[C@H](c3ccccc3)N2)cc1
IC50: > 1000 nM

SMILES: c1ccc(C(CC2=N[C@H](c3ccccc3)[C@H](c3ccccc3)N2)c2ccccc2)cc1
IC50: 320 nM

SMILES: COc1ccc(CCC2=N[C@H](c3ccccc3)[C@H](c3ccccc3)N2)cc1OC
IC50: > 3000 nM

SMILES: CC(Cc1ccccc1)C1=N[C@H](c2ccccc2)[C@H](c2ccccc2)N1 (some centres not stated)
IC50: 570 nM

SMILES: COc1ccc(CCC2=N[C@H](c3ccccc3)[C@H](c3ccccc3)N2)cc1
IC50: > 3000 nM

SMILES: Cc1ccc(CC2=N[C@H](c3ccccc3)[C@H](c3ccccc3)N2)cc1
IC50: 80 nM

SMILES: FC(F)(F)c1ccc(CC2=N[C@H](c3ccccc3)[C@H](c3ccccc3)N2)cc1
IC50: 400 nM

SMILES: Fc1cccc(CC2=N[C@H](c3ccccc3)[C@H](c3ccccc3)N2)c1
IC50: 80 nM

SMILES: c1ccc([C@H]2N=C(C3Cc4ccccc4C3)N[C@H]2c2ccccc2)cc1
IC50: 50 nM

SMILES: Fc1ccc(CC2=N[C@H](c3ccccc3)[C@H](c3ccccc3)N2)cc1F
IC50: 30 nM

SMILES: Fc1ccc(CCC2=N[C@H](c3ccccc3)[C@H](c3ccccc3)N2)cc1F
IC50: 120 nM

SMILES: c1ccc([C@H]2N=C(CC3Cc4ccccc4C3)N[C@H]2c2ccccc2)cc1
IC50: 240 nM

SMILES: Clc1ccc(CC2=N[C@H](c3ccccc3)[C@H](c3ccccc3)N2)cc1
IC50: 270 nM

SMILES: Fc1ccc(CC2=N[C@H](c3ccccc3)[C@H](c3ccccc3)N2)cc1
IC50: 80 nM

SMILES: C[C@@H](CC1=N[C@H](c2ccccc2)[C@H](c2ccccc2)N1)c1ccccc1
IC50: 30 nM

SMILES: COc1cccc(CC2=N[C@H](c3ccccc3)[C@H](c3ccccc3)N2)c1OC
IC50: > 3000 nM

SMILES: CC(C)(CC1=N[C@H](c2ccccc2)[C@H](c2ccccc2)N1)c1ccccc1
IC50: 10 nM

SMILES: C[C@H](C1=N[C@H](c2ccccc2)[C@H](c2ccccc2)N1)c1ccccc1
IC50: 110 nM

SMILES: Fc1cccc(CC2=N[C@H](c3ccccc3)[C@H](c3ccccc3)N2)c1F
IC50: 930 nM

SMILES: c1ccc(C2=N[C@@H](c3ccccc3)[C@@H](c3ccccc3)N2)cc1
IC50: 3800 nM
